Several values for one entry are separate records, joined by “and”; a condition that tells them apart may be missing. Identical values can stand only once. Activity calls are given as the source filed them. The calls are words filed in the database; no cut-off is given here.
Experiments:
Format in all cases: cell-based
[1] = system: COS-7; assay: Inhibition of squalene synthase in african green monkey COS7 cells assessed as of cholesterol level at 5 uM after 14 to 18 hrs by fluorescence correlation spectroscopy relative to control; parameters: scale not given: the % may be the effect or the level left; settings: Chlorocebus aethiops
[2] = species: Mus musculus; assay: Inhibition of CD-28 triggered Ras/MAPK in mouse DWT6.11 cells by immunoblotting analysis
Outline: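 DWT6.11 cells were pretreated with myriocin (25 µM, 48 h in complete medium, then serum-starved 14–18 h). They were stimulated or not with CD28 monoclonal antibody. The Ras/MAPK pathway was read as ERK phosphorylation by immunoblotting.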

[3] = biological target: T1, Squalene synthase (Homo sapiens) (UniProt P37268); assay: Inhibition of squalene synthase in human Jurkat JA16 cells assessed as cholesterol level at 5 uM after 14 to 18 hrs by fluorescence correlation spectroscopy relative to control; parameters: scale not given: the % may be the effect or the level left
T1 sequence (whole entry): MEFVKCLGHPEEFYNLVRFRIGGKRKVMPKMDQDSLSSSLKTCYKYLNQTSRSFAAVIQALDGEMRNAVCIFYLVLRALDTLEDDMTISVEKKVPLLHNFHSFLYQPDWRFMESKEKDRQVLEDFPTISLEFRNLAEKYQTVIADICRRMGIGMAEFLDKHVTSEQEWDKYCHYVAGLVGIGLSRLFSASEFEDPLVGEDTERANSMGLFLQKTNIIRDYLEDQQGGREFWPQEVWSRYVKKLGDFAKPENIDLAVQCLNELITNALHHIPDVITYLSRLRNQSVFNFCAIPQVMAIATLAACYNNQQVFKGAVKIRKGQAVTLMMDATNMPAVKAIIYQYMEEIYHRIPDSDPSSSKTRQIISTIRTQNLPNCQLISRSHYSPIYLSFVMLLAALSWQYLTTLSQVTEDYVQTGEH

[4] = biological target: T2, Squalene synthase (Mus musculus) (UniProt P53798); assay: Inhibition of squalene synthase in mouse DWT6.11 cells assessed as sphingomyelin level at 5 uM after 14 to 18 hrs by fluorescence correlation spectroscopy relative to control; parameters: scale not given: the % may be the effect or the level left
T2 sequence (whole entry): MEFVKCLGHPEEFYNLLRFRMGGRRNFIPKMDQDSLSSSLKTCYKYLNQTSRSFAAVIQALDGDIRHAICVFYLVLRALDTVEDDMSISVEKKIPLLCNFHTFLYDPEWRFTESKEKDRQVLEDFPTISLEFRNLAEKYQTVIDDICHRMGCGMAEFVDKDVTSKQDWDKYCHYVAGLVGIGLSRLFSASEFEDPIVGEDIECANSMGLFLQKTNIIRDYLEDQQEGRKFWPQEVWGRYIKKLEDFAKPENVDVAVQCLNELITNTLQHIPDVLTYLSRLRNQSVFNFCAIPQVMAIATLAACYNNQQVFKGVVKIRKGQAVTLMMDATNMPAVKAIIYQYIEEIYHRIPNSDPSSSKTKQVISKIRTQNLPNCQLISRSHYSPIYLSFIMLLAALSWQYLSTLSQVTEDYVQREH

[5] = system: COS-7; assay: Inhibition of squalene synthase in african green monkey COS7 cells assessed as cholesterol level at 5 uM after 14 to 18 hrs by fluorescence correlation spectroscopy relative to control; parameters: scale not given: the % may be the effect or the level left; settings: Chlorocebus aethiops
[6] = biological target: T2, Squalene synthase (Mus musculus); assay: Inhibition of squalene synthase in mouse DWT6.11 cells assessed as cholesterol level at 5 uM after 14 to 18 hrs by fluorescence correlation spectroscopy relative to control; parameters: scale not given: the % may be the effect or the level left
[7] = system: Jurkat; assay: Inhibition of serine palmitoyltransferase in human Jurkat JA16 cells assessed as sphingomyelin level at 5 uM after 14 to 18 hrs by fluorescence correlation spectroscopy relative to control; parameters: scale not given: the % may be the effect or the level left
[8] = system: COS-7; assay: Inhibition of serine palmitoyltransferase in african green monkey COS7 cells assessed as sphingomyelin level at 10 uM after 14 to 18 hrs by fluorescence correlation spectroscopy relative to control; parameters: scale not given: the % may be the effect or the level left; settings: Chlorocebus aethiops
[9] = system: COS-7; assay: Inhibition of serine palmitoyltransferase in african green monkey COS7 cells assessed as cholesterol level at 10 uM after 14 to 18 hrs by fluorescence correlation spectroscopy relative to control; parameters: scale not given: the % may be the effect or the level left; settings: Chlorocebus aethiops
[10] = species: Mus musculus; assay: Inhibition of serine palmitoyltransferase in mouse DWT6.11 cells assessed as sphingomyelin level at 25 uM after 14 to 18 hrs by fluorescence correlation spectroscopy relative to control; parameters: scale not given: the % may be the effect or the level left
[11] = system: Jurkat; assay: Inhibition of serine palmitoyltransferase in human Jurkat JA16 cells assessed as lateral diffusion of the outer membrane leaflet-linked FL-PE nanodomain at 25 uM after 14 to 18 hrs by fluorescence correlation spectroscopy
[12] = species: Mus musculus; assay: Inhibition of serine palmitoyltransferase in mouse DWT6.11 cells assessed as cholesterol level at 25 uM after 14 to 18 hrs by fluorescence correlation spectroscopy relative to control; parameters: scale not given: the % may be the effect or the level left
[13] = system: Jurkat; assay: Inhibition of serine palmitoyltransferase in human Jurkat JA16 cells assessed as sphingomyelin level at 25 uM after 14 to 18 hrs by fluorescence correlation spectroscopy relative to control; parameters: scale not given: the % may be the effect or the level left
[14] = biological target: T1, Squalene synthase (Homo sapiens); assay: Inhibition of squalene synthase in human Jurkat JA16 cells assessed as cholesterol level at 25 uM after 14 to 18 hrs by fluorescence correlation spectroscopy relative to control; parameters: scale not given: the % may be the effect or the level left
[15] = biological target: RAC-alpha serine/threonine-protein kinase (Mus musculus) (UniProt P31750); assay: Inhibition of CD-28 triggered Akt phosphorylation in mouse DWT6.11 cells assessed as enzyme phosphorylation at Ser473 by immunoblotting relative to control; settings: concentration not given here
Chain of RAC-alpha serine/threonine-protein kinase (Mus musculus) (P31750 whole entry): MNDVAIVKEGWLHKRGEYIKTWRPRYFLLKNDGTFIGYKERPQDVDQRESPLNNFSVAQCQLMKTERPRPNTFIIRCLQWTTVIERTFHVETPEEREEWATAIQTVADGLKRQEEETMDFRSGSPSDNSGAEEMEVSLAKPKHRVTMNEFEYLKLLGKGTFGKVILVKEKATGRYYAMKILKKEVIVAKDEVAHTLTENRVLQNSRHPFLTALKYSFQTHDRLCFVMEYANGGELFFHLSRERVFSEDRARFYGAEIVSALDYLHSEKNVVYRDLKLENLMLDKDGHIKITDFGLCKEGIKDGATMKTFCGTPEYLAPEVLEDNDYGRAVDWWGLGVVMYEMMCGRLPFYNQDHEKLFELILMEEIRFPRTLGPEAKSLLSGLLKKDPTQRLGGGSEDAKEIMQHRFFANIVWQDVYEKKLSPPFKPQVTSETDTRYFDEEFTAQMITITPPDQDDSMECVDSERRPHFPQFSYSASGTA
Outline: (§1)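 DWT6.11 mouse T cells were given 25 µM myriocin for 48 h in complete medium, then serum-starved 14–18 h with 25 µM myriocin, then stimulated with CD28 monoclonal antibody. Akt Thr308 and Ser473 phosphorylation induction was quantified by immunoblotting as % of untreated cells, mean ± s.d., n = 3.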

[16] = biological target: RAC-alpha serine/threonine-protein kinase (Mus musculus) (UniProt P31750); assay: Inhibition of CD-28 triggered Akt phosphorylation in mouse DWT6.11 cells assessed as enzyme phosphorylation at Thr308 by immunoblotting relative to control; settings: concentration not given here; outline: as §1

Row | SMILES | Activity [1] [%] | inhibition [2] | Activity [3] [%] | Activity [4] [%] | Activity [5] [%] | Activity [6] [%] | Activity [7] [%] | Activity [8] [%] | Activity [9] [%] | Activity [10] [%] | Activity [11] | Activity [12] [%] | Activity [13] [%] | Activity [14] [%] | inhibition [15] [%] | inhibition [16] [%]
1 | C=C(CC[C@]12O[C@H](C(=O)O)[C@@](O)(C(=O)O)[C@](C(=O)O)(O1)[C@H](OC(=O)/C=C/[C@@H](C)C[C@@H](C)CC)[C@H]2O)[C@@H](OC(C)=O)[C@H](C)Cc1ccccc1 | 90 | inactive | 81 | 103 | 73 | 64 | 97 |  |  |  |  |  |  |  |  | 
2 | CCCCCCC(=O)CCCCCC/C=C/C[C@@H](O)[C@H](O)[C@@](N)(CO)C(=O)O |  | inactive |  |  |  |  |  | 30 | 92 | 24 | 0.9 ms and 0.8 um2/s | 98 | 28 | 97 | 51.2 | 50.8

From ChEMBL document CHEMBL1240339, “Raft nanodomains contribute to Akt/PKB plasma membrane recruitment and activation” (Nat Chem Biol, 2008)
